Active and inactive are the calls of the source. No cut-off for these calls is given here.
T1: Bifunctional dihydrofolate reductase-thymidylate synthase (Cryptosporidium hominis) (UniProt A0A0S4TER9)
T1 sequence (whole entry): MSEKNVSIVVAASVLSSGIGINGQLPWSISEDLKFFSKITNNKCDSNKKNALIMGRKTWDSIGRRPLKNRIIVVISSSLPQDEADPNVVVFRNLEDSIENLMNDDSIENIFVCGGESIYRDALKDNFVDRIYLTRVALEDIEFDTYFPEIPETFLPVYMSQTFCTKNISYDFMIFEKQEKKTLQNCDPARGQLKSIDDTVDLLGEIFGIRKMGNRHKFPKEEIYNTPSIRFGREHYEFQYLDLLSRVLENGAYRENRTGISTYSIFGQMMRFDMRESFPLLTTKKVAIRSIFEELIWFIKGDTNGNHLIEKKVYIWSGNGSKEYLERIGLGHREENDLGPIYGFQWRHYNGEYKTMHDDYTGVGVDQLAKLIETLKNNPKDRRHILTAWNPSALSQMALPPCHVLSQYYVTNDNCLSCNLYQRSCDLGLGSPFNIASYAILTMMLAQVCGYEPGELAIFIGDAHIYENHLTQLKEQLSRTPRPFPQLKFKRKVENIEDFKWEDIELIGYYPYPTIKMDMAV

T2: Bifunctional dihydrofolate reductase-thymidylate synthase (Cryptosporidium hominis), A0A0S4TER9 [C44S]
T2 sequence (whole entry): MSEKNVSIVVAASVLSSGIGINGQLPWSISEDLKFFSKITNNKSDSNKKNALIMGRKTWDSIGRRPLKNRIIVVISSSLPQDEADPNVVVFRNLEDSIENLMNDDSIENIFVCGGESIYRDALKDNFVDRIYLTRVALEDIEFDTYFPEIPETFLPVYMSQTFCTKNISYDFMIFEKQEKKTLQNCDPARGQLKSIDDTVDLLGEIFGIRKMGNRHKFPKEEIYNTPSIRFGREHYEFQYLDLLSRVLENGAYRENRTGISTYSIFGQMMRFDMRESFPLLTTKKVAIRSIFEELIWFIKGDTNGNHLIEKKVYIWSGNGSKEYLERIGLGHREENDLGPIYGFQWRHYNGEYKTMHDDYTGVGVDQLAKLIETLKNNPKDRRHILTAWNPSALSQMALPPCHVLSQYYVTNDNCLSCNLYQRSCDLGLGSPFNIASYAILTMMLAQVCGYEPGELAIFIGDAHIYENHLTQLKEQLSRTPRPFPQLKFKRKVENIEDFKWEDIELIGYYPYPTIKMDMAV

T3: Dihydrofolate reductase (Homo sapiens) (UniProt P00374)
T3 sequence (whole entry): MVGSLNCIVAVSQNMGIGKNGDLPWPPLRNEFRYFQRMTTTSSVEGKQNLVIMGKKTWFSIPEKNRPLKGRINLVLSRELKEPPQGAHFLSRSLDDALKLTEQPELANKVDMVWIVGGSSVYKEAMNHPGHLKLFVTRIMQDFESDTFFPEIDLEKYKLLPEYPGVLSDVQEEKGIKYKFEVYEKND


How the values were obtained:
[1] = target: T1, Bifunctional dihydrofolate reductase-thymidylate synthase (Cryptosporidium hominis); assay: Inhibition of recombinant Cryptosporidium hominis TS-DHFR expressed in Escherichia coli PA414 assessed as reduction in DHFR steady state activity at 500 uM using [3',5',7,9-3H]-H2folate as substrate preincubated for 10 mins before NADPH addition for 5 mins followed by substrate addition and measured after 5 mins by NADPH based radiometric chemical quench assay relative to control
In short: (§1)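 Radiometric DHFR steady-state activity assay on recombinant ChTS-DHFR. Compound was incubated with the enzyme for 10 min before the reaction was started. Single-point screen was at 500 µM, and dose-dependence was also assessed. Activity is expressed as percent of control.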

[2] = target: T1, Bifunctional dihydrofolate reductase-thymidylate synthase (Cryptosporidium hominis); assay: Mixed noncompetitive inhibition of recombinant Cryptosporidium hominis TS-DHFR expressed in Escherichia coli PA414 assessed as Kobs at 100 uM […] preincubated for 10 mins before NADPH addition for 5 mins followed by substrate addition and measured after 5 mins by Lineweaver-Burk plot analysis (reference value: 1.98 +/- 0.09 /s)
[3] = target: T1, Bifunctional dihydrofolate reductase-thymidylate synthase (Cryptosporidium hominis); assay: Inhibition of recombinant Cryptosporidium hominis TS-DHFR expressed in Escherichia coli PA414 assessed as reduction in DHFR steady state activity using [3',5',7,9-3H]-H2folate as substrate preincubated for 10 mins before NADPH addition for 5 mins followed by substrate addition and measured after 5 mins by NADPH based radiometric chemical quench assay relative to control; in short: as §1
[4] = target: T1, Bifunctional dihydrofolate reductase-thymidylate synthase (Cryptosporidium hominis); assay: Mixed noncompetitive inhibition of recombinant Cryptosporidium hominis TS-DHFR expressed in Escherichia coli PA414 assessed as Kobs at 250 uM […] preincubated for 10 mins before NADPH addition for 5 mins followed by substrate addition and measured after 5 mins by Lineweaver-Burk plot analysis (reference value: 1.98 +/- 0.09 /s)
[5] = Solubility of the compound at >500 uM; assay type: physicochemical
[6] = target: T1, Bifunctional dihydrofolate reductase-thymidylate synthase (Cryptosporidium hominis); assay: Inhibition of recombinant Cryptosporidium hominis TS-DHFR expressed in Escherichia coli PA414 assessed as decrease in TS activity
[7] = tested on: T2, Bifunctional dihydrofolate reductase-thymidylate synthase (Cryptosporidium hominis), A0A0S4TER9 [C44S]; assay: Inhibition of recombinant Cryptosporidium hominis TS-DHFR Cys44Ser mutant expressed in Escherichia coli PA414 assessed as reduction in DHFR steady state activity at 500 uM using [3',5',7,9-3H]-H2folate as substrate preincubated for 16 hrs before NADPH addition for 5 mins followed by substrate addition and measured after 5 mins by NADPH based radiometric chemical quench assay relative to control
In short: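 Wild-type and Cys44Ser mutant ChTS-DHFR, each incubated 16 h with compound before the radiometric DHFR reaction was started. Read-out was percent DHFR activity.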

[8] = target: T1, Bifunctional dihydrofolate reductase-thymidylate synthase (Cryptosporidium hominis); assay: Inhibition of recombinant Cryptosporidium hominis TS-DHFR expressed in Escherichia coli PA414 assessed as reduction in DHFR steady state activity at 500 uM using [3',5',7,9-3H]-H2folate as substrate preincubated for 1 hr to 72 hrs before NADPH addition for 5 mins followed by substrate addition and measured after 5 mins by NADPH based radiometric chemical quench assay relative to control; conditions: TDE = time-dependent effect
In short: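 Compound at 500 µM was incubated with ChTS-DHFR for 1 h, 16 h, 48 h or 72 h before the radiometric DHFR reaction was initiated, to follow time-dependent inhibition. The standard assay uses a 10 min incubation.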

[9] = target: T3, Dihydrofolate reductase (Homo sapiens); assay: Inhibition of human DHFR assessed as decrease in DHFR steady state activity at 500 uM using [3',5',7,9-3H]-H2folate as substrate preincubated for 16 hrs before NADPH addition incubated for 5 mins followed by substrate addition and measured after 5 mins by NADPH based radiometric chemical quench assay relative to control
In short: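 Radiometric DHFR steady-state assay with human DHFR. Compound and enzyme were incubated for 16 h before the reaction was started. Percent inhibition was read relative to control.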

[10] = compound: Cc1cc(Br)ccc1NC(=S)Nc1cccc(NC(=O)c2ccccc2O)c1; assay: Mixed noncompetitive inhibition of recombinant Cryptosporidium hominis TS-DHFR expressed in Escherichia coli PA414 assessed as substrate Kcat at 100 uM using varying levels of [3',5',7,9-3H]-H2folate as substrate preincubated for 10 mins before NADPH addition for 5 mins followed by substrate addition and measured after 5 mins by Lineweaver-Burk plot analysis (reference value: 2.17 +/- 0.04 /s)
[11] = compound: Cc1cc(Br)ccc1NC(=S)Nc1cccc(NC(=O)c2ccccc2O)c1; assay: Mixed noncompetitive inhibition of recombinant Cryptosporidium hominis TS-DHFR expressed in Escherichia coli PA414 assessed as substrate Km at 100 uM using varying levels of [3',5',7,9-3H]-H2folate as substrate preincubated for 10 mins before NADPH addition for 5 mins followed by substrate addition and measured after 5 mins by Lineweaver-Burk plot analysis (reference value: 1.2 +/- 0.2 uM)
[12] = compound: Cc1cc(Br)ccc1NC(=S)Nc1cccc(NC(=O)c2ccccc2O)c1; assay: Mixed noncompetitive inhibition of recombinant Cryptosporidium hominis TS-DHFR expressed in Escherichia coli PA414 assessed as substrate Kcat at 250 uM using varying levels of [3',5',7,9-3H]-H2folate as substrate preincubated for 10 mins before NADPH addition for 5 mins followed by substrate addition and measured after 5 mins by Lineweaver-Burk plot analysis (reference value: 2.17 +/- 0.04 /s)
[13] = compound: Cc1cc(Br)ccc1NC(=S)Nc1cccc(NC(=O)c2ccccc2O)c1; assay: Mixed noncompetitive inhibition of recombinant Cryptosporidium hominis TS-DHFR expressed in Escherichia coli PA414 assessed as substrate Km at 250 uM using varying levels of [3',5',7,9-3H]-H2folate as substrate preincubated for 10 mins before NADPH addition for 5 mins followed by substrate addition and measured after 5 mins by Lineweaver-Burk plot analysis (reference value: 1.2 +/- 0.2 uM)

Row | Molecule | inhibition [1] | further results
1 | CCOC(=O)C(=CNNC(=O)[C@@H]1[C@@H](C(=O)O)[C@H]2C=C[C@@H]1C2)C(=O)OCC | -4.4% | 
2 | Oc1nc2ccccc2nc1O | -2.6% | 
3 | O=C(Nc1ccc(Cl)cc1)c1cc(Br)ccc1O | 11.1% | 
4 | Nc1cccc(NC(=O)c2ccccc2O)c1 | -1.3% | 
5 | Nc1cc(NC(=O)c2ccccc2O)ccc1Cl | -1.3% | 
6 | O=C(Nc1cc(C(F)(F)F)cc(C(F)(F)F)c1)c1cc(Br)ccc1O | 24.4% | 
7 | O=C1NC(=S)NC(=O)C1=Cc1c[nH]c2ccccc12 | -1.6% | 
8 | Cc1cc(Br)ccc1NC(=S)Nc1cccc(NC(=O)c2ccccc2O)c1 | 52.2% | K [2]: 1.6 s⁻¹; inhibition [3]: Dose-dependent effect; K [4]: 1.33 s⁻¹; solubility [5]: Insoluble; inhibition [6]: inactive
9 | O=C(Nc1ccccc1O)c1ccc(Br)cc1O | -0.176% | 
10 | NCc1ccc(NC(=O)c2ccccc2O)cc1 | 1.1% | 
11 | O=c1ccn([C@H]2C[C@H](O)[C@@H](CO)O2)c(=O)[nH]1 | -5.3% | 
12 | O=C(NNC(=O)c1ccccc1CO)c1ccc(Cl)c(Cl)c1 | 21.2% | 
13 | O=C(Nc1cc(Cl)cc(Cl)c1)c1cc(Br)ccc1O | 49% | inhibition [3]: Dose-dependent effect; solubility [5]: Insoluble
14 | O=C(Nc1ccc(Cl)cc1)c1cc(I)ccc1O | 47% | inhibition [3]: Dose-dependent effect; solubility [5]: Insoluble
15 | O=C(O)C[C@@H]1SC(c2ccc3c(c2)OCO3)=NC1=O | -0.67% | 
16 | O=C(Nc1ccc(Br)cc1)c1ccccc1O | 8.8% | 

Row | Molecule | inhibition [1] | further results
17 | NC(=S)Cc1c(Cl)sc2ccc(Cl)cc12 | 32.6% | 
18 | O=C(Nc1cccc(S)c1)c1cc(Br)ccc1O |  | inhibition [7]: inactive; inhibition [8]: Tde; inhibition [9]: 95%; inhibition ([1]; TDE = time-dependent effect): Tde
19 | CCOC(=O)C1=C(C)NC(C)=C(C(=O)OCC)C1c1ccc2c(c1)OCO2 | -7.9% | 
20 | O=C(O)c1nccnc1-c1nc(=O)c2ccccc2[nH]1 | -4.4% | 
21 | CNC(=O)c1ccc(NC(=O)c2ccccc2O)cc1 | 14.7% | 
22 | O=C(NCc1cccs1)c1ccc2nccnc2c1 | 2% | 
23 | O=C(Nc1ccc(F)c(Cl)c1)c1cc(Br)ccc1O | 61% | inhibition [3]: Dose-dependent effect; solubility [5]: Insoluble
24 | COc1cc(C(F)(F)F)c(C(N)=O)cn1 | 0.29% | 
25 | Cc1ccc(C(=O)Nc2cc(Cl)cc(Cl)c2)c(O)c1 | 61% | inhibition [7]: inactive; inhibition [3]: Dose-dependent effect; solubility [5]: Insoluble
26 | CC(=O)C[C@@]1(O)C(=O)Nc2ccc(F)cc21 | -6% | 
27 | COc1ccc(Br)c(OC)c1C(=O)NC(=O)Nc1cc(Cl)cc(Cl)c1 | 7.9% | 
28 | O=C(Nc1ccc(F)cc1)c1cc(Br)ccc1O | 20% | 
29 | Cc1cc2c(cc1C)N[C@H](C)CC(=O)N2 | -3.8% | 
30 | O=C(Nc1cccc(Cl)c1)c1cc(Cl)ccc1O | 54% | inhibition [3]: Dose-dependent effect; solubility [5]: Insoluble
31 | O=C(Nc1cc(Cl)cc(Cl)c1)c1ccccc1O | 9.8% | 
32 | Bifunctional dihydrofolate reductase-thymidylate synthase (Cryptosporidium hominis), A0A0S4TER9 (protein) MSEKNVSIVVAASVLSSGIGINGQLPWSISEDLKFFSKITNNKCDSNKKNALIMGRKTWDSIGRRPLKNRIIVVISSSLPQDEADPNVVVFRNLEDSIENLMNDDSIENIFVCGGESIYRDALKDNFVDRIYLTRVALEDIEFDTYFPEIPETFLPVYMSQTFCTKNISYDFMIFEKQEKKTLQNCDPARGQLKSIDDTVDLLGEIFGIRKMGNRHKFPKEEIYNTPSIRFGREHYEFQYLDLLSRVLENGAYRENRTGISTYSIFGQMMRFDMRESFPLLTTKKVAIRSIFEELIWFIKGDTNGNHLIEKKVYIWSGNGSKEYLERIGLGHREENDLGPIYGFQWRHYNGEYKTMHDDYTGVGVDQLAKLIETLKNNPKDRRHILTAWNPSALSQMALPPCHVLSQYYVTNDNCLSCNLYQRSCDLGLGSPFNIASYAILTMMLAQVCGYEPGELAIFIGDAHIYENHLTQLKEQLSRTPRPFPQLKFKRKVENIEDFKWEDIELIGYYPYPTIKMDMAV |  | kcat [10]: 1.9 s⁻¹; Km [11]: 1.3 µM; kcat [12]: 1.2 s⁻¹; Km [13]: 1.4 µM
